According to ChEMBL document CHEMBL1150387, “Development and experimental validation of a docking strategy for the generation of kinase-targeted libraries” (J Med Chem, 2008):

Legend:
[1] = target: T1, Calcium/calmodulin-dependent protein kinase type IV (Homo sapiens) (UniProt Q16566); test: Inhibition of CaMK4 at 10 uM by HTRF assay relative to control
T1 sequence (whole entry): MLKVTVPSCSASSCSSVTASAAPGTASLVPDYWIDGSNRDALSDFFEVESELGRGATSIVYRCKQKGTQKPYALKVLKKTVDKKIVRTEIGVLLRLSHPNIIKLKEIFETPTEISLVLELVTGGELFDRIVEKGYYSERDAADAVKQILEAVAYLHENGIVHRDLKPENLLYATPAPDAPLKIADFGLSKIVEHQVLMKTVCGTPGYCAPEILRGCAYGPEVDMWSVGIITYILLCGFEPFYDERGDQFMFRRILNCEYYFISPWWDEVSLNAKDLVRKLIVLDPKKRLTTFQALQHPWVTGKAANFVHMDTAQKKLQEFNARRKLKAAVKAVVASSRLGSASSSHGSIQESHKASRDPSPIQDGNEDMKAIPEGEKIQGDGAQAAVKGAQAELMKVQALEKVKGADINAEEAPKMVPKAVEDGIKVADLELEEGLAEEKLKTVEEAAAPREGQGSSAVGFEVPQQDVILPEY
In short: (§1)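 HTRF kinase assay, one panel of kinases. Inhibitor stock 50 µM in 100% DMSO; tested at 10 µM. ATP and substrate at final levels near Km. Final buffer: 50 mM Hepes/NaOH pH 7.4, 40 µM Na3VO4, 0.005% Tween-20, 1 mM DTT, MnCl2 or MgCl2 at kinase-dependent levels. Started by adding ATP/substrate. Reaction run at room temperature, time varied by kinase. Detection mix in 50 mM Hepes pH 7.4, 0.1% BSA, 150 mM KF, incubated ≥1 h at room temperature. Activity expressed as % of uninhibited control; n=2.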

[2] = target: Insulin-like growth factor 1 receptor (Homo sapiens) (UniProt P08069); test: Inhibition of IGF1R at 10 uM by HTRF assay relative to control; in short: as §1
Sequence of Insulin-like growth factor 1 receptor (Homo sapiens) (P08069 31-736 limits assumed): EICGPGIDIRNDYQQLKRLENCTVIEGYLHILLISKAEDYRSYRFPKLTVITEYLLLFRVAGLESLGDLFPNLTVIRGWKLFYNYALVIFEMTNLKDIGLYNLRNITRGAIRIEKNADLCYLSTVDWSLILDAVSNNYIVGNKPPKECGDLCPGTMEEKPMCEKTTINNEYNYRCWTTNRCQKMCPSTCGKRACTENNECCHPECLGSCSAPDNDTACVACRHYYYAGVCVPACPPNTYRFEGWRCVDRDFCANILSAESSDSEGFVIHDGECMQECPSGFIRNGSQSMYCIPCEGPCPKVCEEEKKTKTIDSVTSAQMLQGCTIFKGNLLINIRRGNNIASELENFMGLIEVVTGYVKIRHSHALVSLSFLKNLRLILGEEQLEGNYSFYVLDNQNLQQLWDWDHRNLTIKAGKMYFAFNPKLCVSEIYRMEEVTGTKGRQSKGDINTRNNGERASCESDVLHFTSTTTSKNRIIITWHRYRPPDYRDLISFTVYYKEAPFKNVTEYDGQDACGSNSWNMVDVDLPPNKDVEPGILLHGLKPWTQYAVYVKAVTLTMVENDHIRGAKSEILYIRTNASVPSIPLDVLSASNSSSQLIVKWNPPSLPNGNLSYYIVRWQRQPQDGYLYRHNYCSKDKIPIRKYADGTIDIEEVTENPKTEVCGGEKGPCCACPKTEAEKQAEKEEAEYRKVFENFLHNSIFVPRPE
Sequence of Insulin-like growth factor 1 receptor (Homo sapiens) (P08069 741-1367 limits assumed): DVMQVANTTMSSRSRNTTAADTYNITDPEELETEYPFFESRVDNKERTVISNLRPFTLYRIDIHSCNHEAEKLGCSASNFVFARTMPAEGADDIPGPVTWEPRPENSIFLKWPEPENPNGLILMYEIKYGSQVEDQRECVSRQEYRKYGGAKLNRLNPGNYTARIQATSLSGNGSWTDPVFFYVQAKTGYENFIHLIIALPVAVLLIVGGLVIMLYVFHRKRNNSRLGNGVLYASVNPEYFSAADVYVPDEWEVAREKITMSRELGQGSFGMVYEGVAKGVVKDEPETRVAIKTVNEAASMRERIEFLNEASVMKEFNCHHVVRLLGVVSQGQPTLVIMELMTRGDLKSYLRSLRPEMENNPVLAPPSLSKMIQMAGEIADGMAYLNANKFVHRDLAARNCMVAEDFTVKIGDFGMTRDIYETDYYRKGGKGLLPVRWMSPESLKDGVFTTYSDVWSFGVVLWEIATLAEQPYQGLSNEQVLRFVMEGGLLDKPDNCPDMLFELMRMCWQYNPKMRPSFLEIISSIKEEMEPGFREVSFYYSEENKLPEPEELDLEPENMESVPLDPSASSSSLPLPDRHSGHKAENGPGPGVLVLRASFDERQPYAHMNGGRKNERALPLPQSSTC

[3] = target: MAP kinase-activated protein kinase 2 (Homo sapiens) (UniProt P49137); test: Inhibition of MAPKAPK2 at 10 uM by HTRF assay relative to control; in short: as §1
Sequence of MAP kinase-activated protein kinase 2 (Homo sapiens) (P49137 whole entry, looked up): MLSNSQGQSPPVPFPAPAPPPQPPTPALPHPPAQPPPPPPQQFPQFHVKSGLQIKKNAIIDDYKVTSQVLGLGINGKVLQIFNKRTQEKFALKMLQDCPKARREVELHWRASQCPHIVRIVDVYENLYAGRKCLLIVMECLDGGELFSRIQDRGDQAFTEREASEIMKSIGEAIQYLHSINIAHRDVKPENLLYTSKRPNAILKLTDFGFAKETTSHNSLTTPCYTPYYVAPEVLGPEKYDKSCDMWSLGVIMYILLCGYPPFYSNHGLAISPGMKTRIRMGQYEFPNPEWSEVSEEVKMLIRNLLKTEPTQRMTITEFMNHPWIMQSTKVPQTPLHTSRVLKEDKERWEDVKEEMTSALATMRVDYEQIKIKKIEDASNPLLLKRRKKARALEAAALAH

[4] = target: Epidermal growth factor receptor (Homo sapiens) (UniProt P00533); test: Inhibition of EGFR at 10 uM by HTRF assay relative to control; in short: as §1
Sequence of Epidermal growth factor receptor (Homo sapiens) (P00533 whole entry): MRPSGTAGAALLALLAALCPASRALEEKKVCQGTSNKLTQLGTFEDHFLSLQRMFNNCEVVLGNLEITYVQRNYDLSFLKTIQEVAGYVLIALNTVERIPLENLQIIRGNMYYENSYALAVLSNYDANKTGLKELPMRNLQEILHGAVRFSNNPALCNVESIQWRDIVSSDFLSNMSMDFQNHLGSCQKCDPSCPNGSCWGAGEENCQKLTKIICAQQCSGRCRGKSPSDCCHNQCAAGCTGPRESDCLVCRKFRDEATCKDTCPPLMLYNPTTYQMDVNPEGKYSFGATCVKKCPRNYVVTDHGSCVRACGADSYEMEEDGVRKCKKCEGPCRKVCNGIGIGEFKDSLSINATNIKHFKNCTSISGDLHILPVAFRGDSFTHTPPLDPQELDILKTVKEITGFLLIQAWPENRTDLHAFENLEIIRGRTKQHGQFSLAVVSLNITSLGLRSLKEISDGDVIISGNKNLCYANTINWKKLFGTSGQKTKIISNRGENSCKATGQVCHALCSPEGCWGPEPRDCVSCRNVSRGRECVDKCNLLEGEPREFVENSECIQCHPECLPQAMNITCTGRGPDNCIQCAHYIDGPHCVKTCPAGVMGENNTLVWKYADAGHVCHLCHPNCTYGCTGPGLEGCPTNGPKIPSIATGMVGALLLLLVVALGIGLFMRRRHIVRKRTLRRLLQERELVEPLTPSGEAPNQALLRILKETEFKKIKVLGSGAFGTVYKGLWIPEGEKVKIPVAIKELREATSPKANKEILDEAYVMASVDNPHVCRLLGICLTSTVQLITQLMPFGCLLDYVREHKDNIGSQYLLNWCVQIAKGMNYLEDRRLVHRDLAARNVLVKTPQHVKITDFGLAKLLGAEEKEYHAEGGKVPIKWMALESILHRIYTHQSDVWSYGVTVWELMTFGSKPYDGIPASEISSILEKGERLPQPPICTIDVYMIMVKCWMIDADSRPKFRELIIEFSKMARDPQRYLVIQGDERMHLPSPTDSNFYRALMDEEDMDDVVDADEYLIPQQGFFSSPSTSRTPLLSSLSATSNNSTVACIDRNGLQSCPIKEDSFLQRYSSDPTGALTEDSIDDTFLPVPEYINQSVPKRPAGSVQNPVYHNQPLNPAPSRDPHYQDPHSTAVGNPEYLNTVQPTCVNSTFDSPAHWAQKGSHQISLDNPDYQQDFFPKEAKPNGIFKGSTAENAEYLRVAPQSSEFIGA

[5] = target: Cyclin-dependent kinase 1 (Homo sapiens) (UniProt P06493); test: Inhibition of CDK1 at 10 uM by HTRF assay relative to control; in short: as §1
Sequence of Cyclin-dependent kinase 1 (Homo sapiens) (P06493 whole entry, looked up): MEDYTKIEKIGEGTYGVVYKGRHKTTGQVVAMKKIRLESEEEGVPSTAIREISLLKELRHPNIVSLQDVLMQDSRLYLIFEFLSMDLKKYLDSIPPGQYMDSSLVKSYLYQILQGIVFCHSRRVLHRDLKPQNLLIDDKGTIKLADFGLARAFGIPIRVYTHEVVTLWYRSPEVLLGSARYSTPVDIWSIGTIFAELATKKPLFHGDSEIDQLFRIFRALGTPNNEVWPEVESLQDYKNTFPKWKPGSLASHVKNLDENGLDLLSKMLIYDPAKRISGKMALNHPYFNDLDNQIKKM

[6] = target: T2, Inhibitor of nuclear factor kappa-B kinase subunit beta (Homo sapiens) (UniProt O14920); test: Inhibition of IKK-beta at 10 uM by HTRF assay relative to control; in short: as §1
T2 sequence (whole entry): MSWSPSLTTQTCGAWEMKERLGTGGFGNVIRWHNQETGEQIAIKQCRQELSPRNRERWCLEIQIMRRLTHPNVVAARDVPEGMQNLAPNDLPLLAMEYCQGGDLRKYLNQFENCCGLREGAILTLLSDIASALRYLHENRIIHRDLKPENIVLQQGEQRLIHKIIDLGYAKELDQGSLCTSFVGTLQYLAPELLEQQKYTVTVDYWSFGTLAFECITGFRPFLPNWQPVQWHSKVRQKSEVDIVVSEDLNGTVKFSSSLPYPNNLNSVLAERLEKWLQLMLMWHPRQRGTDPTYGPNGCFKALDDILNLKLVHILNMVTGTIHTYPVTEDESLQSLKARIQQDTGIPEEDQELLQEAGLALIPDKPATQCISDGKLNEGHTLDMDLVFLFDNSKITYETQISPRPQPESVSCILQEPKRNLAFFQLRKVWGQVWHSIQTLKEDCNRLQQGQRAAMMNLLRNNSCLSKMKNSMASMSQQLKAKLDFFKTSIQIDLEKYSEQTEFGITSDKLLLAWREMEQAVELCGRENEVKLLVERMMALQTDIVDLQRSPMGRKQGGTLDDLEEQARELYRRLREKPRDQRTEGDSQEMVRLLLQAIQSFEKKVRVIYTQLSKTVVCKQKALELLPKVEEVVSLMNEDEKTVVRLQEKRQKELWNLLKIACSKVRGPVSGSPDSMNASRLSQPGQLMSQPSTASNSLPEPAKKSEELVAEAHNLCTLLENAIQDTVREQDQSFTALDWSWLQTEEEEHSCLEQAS

[7] = target: T3, Tyrosine-protein kinase ZAP-70 (Homo sapiens) (UniProt P43403); test: Inhibition of ZAP70 at 10 uM by HTRF assay relative to control; in short: as §1
T3 sequence (whole entry): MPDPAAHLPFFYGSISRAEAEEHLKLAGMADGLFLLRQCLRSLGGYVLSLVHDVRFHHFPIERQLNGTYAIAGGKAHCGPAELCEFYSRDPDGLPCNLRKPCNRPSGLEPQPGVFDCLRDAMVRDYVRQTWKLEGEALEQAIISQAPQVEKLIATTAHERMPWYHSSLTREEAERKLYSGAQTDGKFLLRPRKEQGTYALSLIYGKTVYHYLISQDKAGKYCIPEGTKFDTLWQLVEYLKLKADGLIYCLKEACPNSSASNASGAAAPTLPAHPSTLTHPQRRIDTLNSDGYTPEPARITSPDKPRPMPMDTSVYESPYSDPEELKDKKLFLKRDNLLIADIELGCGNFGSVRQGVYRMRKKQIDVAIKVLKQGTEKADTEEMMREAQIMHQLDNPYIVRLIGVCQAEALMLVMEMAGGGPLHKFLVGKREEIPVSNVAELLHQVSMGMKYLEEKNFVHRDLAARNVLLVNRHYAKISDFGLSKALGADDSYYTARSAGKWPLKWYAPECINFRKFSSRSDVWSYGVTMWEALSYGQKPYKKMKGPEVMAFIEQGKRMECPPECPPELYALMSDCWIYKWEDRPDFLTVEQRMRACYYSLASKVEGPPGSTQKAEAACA

[8] = target: 3-phosphoinositide-dependent protein kinase 1 (Homo sapiens) (UniProt O15530); test: Inhibition of PDK1 at 10 uM by HTRF assay relative to control
Sequence of 3-phosphoinositide-dependent protein kinase 1 (Homo sapiens) (O15530 whole entry, looked up): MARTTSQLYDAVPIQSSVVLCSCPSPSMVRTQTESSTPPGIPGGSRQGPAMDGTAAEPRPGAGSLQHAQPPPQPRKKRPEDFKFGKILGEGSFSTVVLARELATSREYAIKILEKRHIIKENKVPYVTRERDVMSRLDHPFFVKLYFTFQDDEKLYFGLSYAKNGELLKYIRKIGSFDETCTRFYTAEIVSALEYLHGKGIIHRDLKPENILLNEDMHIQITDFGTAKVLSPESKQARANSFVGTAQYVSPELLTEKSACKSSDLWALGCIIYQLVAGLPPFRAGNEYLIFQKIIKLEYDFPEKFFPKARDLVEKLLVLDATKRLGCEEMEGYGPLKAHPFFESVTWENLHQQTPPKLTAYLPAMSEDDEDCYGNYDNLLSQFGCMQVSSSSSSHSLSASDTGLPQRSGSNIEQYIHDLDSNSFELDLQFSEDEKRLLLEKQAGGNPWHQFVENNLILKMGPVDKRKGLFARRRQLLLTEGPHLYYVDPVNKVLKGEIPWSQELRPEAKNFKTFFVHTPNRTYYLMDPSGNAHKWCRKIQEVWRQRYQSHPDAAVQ

[9] = target: Mitogen-activated protein kinase 1 (Homo sapiens) (UniProt P28482); test: Inhibition of ERK2 at 10 uM by HTRF assay relative to control; in short: as §1
Sequence of Mitogen-activated protein kinase 1 (Homo sapiens) (P28482 whole entry): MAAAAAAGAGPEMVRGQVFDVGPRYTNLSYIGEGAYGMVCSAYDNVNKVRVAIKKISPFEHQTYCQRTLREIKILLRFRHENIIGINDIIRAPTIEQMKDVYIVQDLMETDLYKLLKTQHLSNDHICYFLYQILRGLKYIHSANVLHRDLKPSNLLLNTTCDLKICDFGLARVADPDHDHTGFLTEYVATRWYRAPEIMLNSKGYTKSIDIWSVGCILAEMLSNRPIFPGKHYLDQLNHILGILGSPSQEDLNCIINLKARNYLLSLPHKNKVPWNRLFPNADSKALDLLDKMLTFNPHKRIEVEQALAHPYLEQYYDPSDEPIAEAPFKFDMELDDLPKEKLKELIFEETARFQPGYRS

[10] = target: Ribosomal protein S6 kinase alpha-3 (Homo sapiens) (UniProt P51812); test: Inhibition of RSK2 at 10 uM by HTRF assay relative to control; in short: as §1
Sequence of Ribosomal protein S6 kinase alpha-3 (Homo sapiens) (P51812 whole entry): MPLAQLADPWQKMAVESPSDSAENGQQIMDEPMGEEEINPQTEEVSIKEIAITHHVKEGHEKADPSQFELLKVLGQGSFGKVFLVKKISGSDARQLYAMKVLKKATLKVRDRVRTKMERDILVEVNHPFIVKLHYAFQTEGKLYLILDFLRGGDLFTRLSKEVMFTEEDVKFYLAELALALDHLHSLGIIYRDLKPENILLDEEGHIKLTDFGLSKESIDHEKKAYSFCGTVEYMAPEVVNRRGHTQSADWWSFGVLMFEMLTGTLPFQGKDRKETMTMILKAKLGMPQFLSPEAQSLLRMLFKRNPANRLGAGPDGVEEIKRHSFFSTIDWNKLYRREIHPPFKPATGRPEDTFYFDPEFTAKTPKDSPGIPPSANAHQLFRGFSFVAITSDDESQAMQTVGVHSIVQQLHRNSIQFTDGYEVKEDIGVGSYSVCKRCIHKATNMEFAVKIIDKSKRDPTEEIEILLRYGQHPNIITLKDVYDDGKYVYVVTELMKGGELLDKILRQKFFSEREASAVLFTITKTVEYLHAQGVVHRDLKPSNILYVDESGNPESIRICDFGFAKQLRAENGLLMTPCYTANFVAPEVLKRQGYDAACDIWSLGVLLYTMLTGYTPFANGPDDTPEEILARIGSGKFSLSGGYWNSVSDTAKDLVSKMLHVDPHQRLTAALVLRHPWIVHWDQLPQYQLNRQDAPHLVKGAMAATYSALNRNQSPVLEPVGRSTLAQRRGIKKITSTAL

inhibition [1]	inhibition [2]	inhibition [3]	inhibition [4]	inhibition [5]	inhibition [6]	inhibition [7]	inhibition [8]	inhibition [9]	inhibition [10]	SMILES
0%	0%	4%	0%	0%	1%	6%	0%	0%	0%	O=C(NC1Cc2ccccc2C1)c1cccc(Nc2ccnc(N3CCN(c4ccccc4)CC3)n2)c1
0%	0%	0%	0%	0%	7%	4%	1%	0%	0%	Cc1ccc(CN2CCN(c3nccc(C(C#N)c4ccccn4)n3)CC2)cc1 (centres undefined)
0%	0%	1%	0%	0%	4%	6%	1%	0%	0%	Nc1nc(Nc2ccc(C(=O)NCCc3ccncc3)cc2)cc(N2CCOCC2)n1
0%	0%	0%	84%	0%	0%	0%	0%	6%	0%	Cc1cccc(N(C)c2cc(Nc3cccc(C(=O)N(CC(C)C)CC(C)C)c3)ncn2)c1
0%	0%	3%	0%	0%	1%	2%	0%	8%	0%	CN(C)c1ccc(C(=O)N2CCN(c3ncnc4c3CN(Cc3ccccc3)CC4)CC2)c2ccccc12
0%	0%	0%	97%	0%	3%	4%	0%	3%	0%	Cc1cccc(N(C)c2cc(Nc3cccc(C(=O)NCc4ccc(N(C)C)cc4)c3)ncn2)c1
0%	0%	4%	0%	0%	2%	6%	0%	0%	5%	Cc1cccc(Nc2nccc(Nc3cccc(C(=O)NCc4ccc(N(C)C)cc4)c3)n2)c1
0%	0%	0%	36%	0%	6%	3%	4%	0%	0%	COc1cccc(Nc2cc(Nc3cccc(C(=O)N(C)CCc4ccccn4)c3)nc(N)n2)c1
0%	0%	0%	0%	0%	1%	0%	0%	0%	0%	COC[C@@H]1CCCN1C(=O)C1CCCN1c1cc(Nc2cccc(Br)c2)ncn1 (some centres undefined)
0%	0%	0%	82%	0%	0%	4%	0%	6%	0%	Cc1cccc(Nc2nccc3c2CN(C(=O)c2cc(C)n(C)c2C)CC3)c1
0%	0%	0%	84%	0%	7%	0%	0%	0%	0%	Cc1cccc(N(C)c2cc(Nc3cccc(C(=O)N4CCCC5CCCCC54)c3)ncn2)c1 (centres undefined)
0%	0%	4%	0%	0%	5%	1%	10%	0%	0%	CN(C)CC(C)(C)CNC(=O)[C@@H]1CCCN1c1nccc(Nc2ccccc2)n1
0%	0%	0%	97%	0%	8%	4%	0%	6%	0%	Cc1cccc(N(C)c2cc(Nc3cccc(C(=O)N(C)CCc4ccccn4)c3)ncn2)c1
0%	0%	0%	0%	0%	1%	0%	0%	1%	0%	Nc1nc(Nc2ccccc2)cc(N2CCC(C(=O)NCCc3ccccn3)CC2)n1
0%	0%	0%	100%	0%	0%	4%	0%	4%	0%	Cc1cccc(N(C)c2cc(Nc3cccc(C(=O)NCCCn4ccnc4)c3)ncn2)c1
0%	0%	0%	17%	0%	2%	0%	4%	1%	0%	COc1ccc(-c2noc(CN3CCN(c4cc(Nc5cccc(O)c5)ncn4)CC3)n2)cc1
0%	0%	0%	0%	0%	5%	3%	0%	0%	0%	Nc1nc(N2CCOCC2)cc(N2CCC(C(=O)NCc3cccs3)CC2)n1
0%	50%	1%	23%	0%	36%	13%	0%	0%	35%	CN(CCc1ccccn1)C(=O)c1cccc(Nc2nccc(Nc3ccc4ncsc4c3)n2)c1
0%	0%	0%	81%	0%	10%	0%	0%	0%	0%	O=C(COc1ccccc1)N1CCN(c2nccc(Nc3ccc4ncsc4c3)n2)CC1
0%	0%	0%	0%	0%	6%	8%	0%	0%	0%	CN(C)CC(C)(C)CNC(=O)C1CCN(c2cc(N3CCOCC3)nc(N)n2)CC1
0%	0%	0%	0%	0%	0%	1%	0%	6%	0%	Cc1cccc(Oc2ccnc(N3CCN(CC(=O)Nc4cccc5c4CCCC5)CC3)n2)c1
0%	0%	4%	0%	0%		3%	2%	0%	0%	O=C(C1CCN(c2nccc(Nc3ccccc3)n2)CC1)N1CC[C@@H](O)C1
